Series [1] has as its system Staphylococcus aureus. Nature of the series: Antibacterial activity against methicillin-susceptible Staphylococcus aureus 209P after 24 hrs by microdilution method. In kind it is functional. In a few lines:
(§1)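 Broth microdilution in Mueller-Hinton broth with 0.85% NaCl, inoculum about 10^5 CFU per 100 μL. Compounds were diluted in water from 25.6 mg/mL stocks to final 2-fold series of 0.062–128 μg/mL. Plates were incubated 24 h at 35 °C. MIC was the lowest concentration at which all triplicate wells were clear, from three independent determinations.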

Series [2] deals with Enterococcus. Description: Antibacterial activity against vancomycin resistant Enterococcus FN-1 after 24 hrs by microdilution method. In kind it is functional. As to conditions: FN-1, 24 h. In a few lines: as §1
A general note: In broth dilution the organism is exposed to a series of concentrations in liquid medium.

For series [3], the system named is Enterococcus. Nature of the series: Antibacterial activity against vancomycin resistant Enterococcus NCTC 12201 after 24 hrs by microdilution method. In kind it is functional. As to conditions: NCTC 12201, 24 h. In a few lines:
as §1

The subject of series [4] is Staphylococcus aureus. Description: Antibacterial activity against vancomycin-intermediate Staphylococcus aureus Mu50 after 24 hrs by microdilution method. In kind it is functional. To be noted: Mu50, 24 h. In a few lines:
as §1

For series [5], the system named is Staphylococcus aureus. Nature of the series: Antibacterial activity against methicillin-resistant Staphylococcus aureus OM481 after 24 hrs by microdilution method. To be noted: OM481, 24 h. In kind it is functional. In a few lines: as §1
Series [6] has as its system Staphylococcus aureus. Nature of the series: Antibacterial activity against methicillin-resistant Staphylococcus aureus OM584 after 24 hrs by microdilution method. In kind it is functional. As to conditions: OM584, 24 h. In a few lines:
as §1

Series [7] relates to Staphylococcus aureus. Nature of the series: Antibacterial activity against methicillin-resistant Staphylococcus aureus N315 after 24 hrs by microdilution method. To be noted: N315, 24 h. In kind it is functional. An outline of the steps: as §1
The test system of series [8] is Staphylococcus aureus. Description: Antibacterial activity against methicillin-resistant Staphylococcus aureus COL after 24 hrs by microdilution method. In kind it is functional. An outline of the steps: as §1
The subject of another series is Streptococcus pneumoniae. Description: Antibacterial activity against Streptococcus pneumoniae R6 after 24 hrs by microdilution method. In kind it is functional. To be noted: R6, 24 h. In a few lines: (§2)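 Broth microdilution in Mueller-Hinton broth with 0.85% NaCl, inoculum about 10^5 CFU per 100 μL. Compounds diluted from 25.6 mg/mL stocks in water to 2-fold series, final 0.062–128 μg/mL. […] Three independent determinations.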

A further series relates to Pseudomonas aeruginosa. Description: Antibacterial activity against Pseudomonas aeruginosa PAO1 after 24 hrs by microdilution method. In kind it is functional. As to conditions: PAO1, 24 h. An outline of the steps:
as §2

A further series has as its system Escherichia coli. Description: Antibacterial activity against Escherichia coli K-12 after 24 hrs by microdilution method. In kind it is functional. As to conditions: K-12, 24 h. In a few lines: as §2
Series [9] has as its system Enterococcus. Description: Ratio MIC for vancomycin to compound for vancomycin-resistant Enterococcus FN-1. In kind it is functional.
Series [10] is described as follows: Inhibition of Escherichia coli DNA gyrase assessed as inhibition of pBR322 supercoiling by densitometry. An outline of the steps:
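One unit of E. coli gyrase with 0.5 μg relaxed pBR322 DNA, 37 °C, 30 min. Stopped with sucrose/EDTA dye, run on 1.0% agarose in TAE. IC50 from densitometry via log-interpolation equation.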

The nature of series [11]: Inhibition of Staphylococcus aureus DNA Topoisomerase 4-mediated decatenation of kDNA after 30 mins by densitometry. In a few lines:
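Purchased S. aureus topoIV, one unit with 200 ng kDNA, 37 °C, 30 min. Products resolved on 1.0% agarose in TAE. IC50 of decatenation from densitometry by interpolation equation, at least three determinations.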

Series [12] in a line: Inhibition of Escherichia coli DNA topoisomerase 4 subunit ParC/DNA topoisomerase 4 subunit ParE-mediated decatenation of kDNA by densitometry. In a few lines:
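Purchased E. coli topoIV kit enzyme, one unit with 200 ng kDNA, 37 °C, 30 min. Buffer: 50 mM HEPES-KOH pH 7.6, 5 mM magnesium acetate, 100 mM potassium glutamate, 10 mM DTT, 1 mM ATP, 40% glycerol. Gel on 1.0% agarose in TAE. IC50 of decatenation from densitometry by interpolation equation, at least three determinations.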

For series [13], the system named is Mus musculus. Nature of the series: Toxicity in mouse at 100 mg/kg, iv administered for 4 days assessed as transient seizure like reaction measured after 10 mins of compound administration. In kind it is organism-based. Set-up: dose 100 mg/kg, route intravenous. As to conditions: in vivo.
The subject of series [14] is Mus musculus. Nature of the series: Toxicity in mouse at 100 mg/kg, iv administered for 4 days assessed as transient seizure like reaction measured after 1 day of compound administration. In kind it is organism-based. Also on record: dose 100 mg/kg, route intravenous. To be noted: in vivo, 24 h.
Series [15] concerns Mus musculus. Nature of the series: Toxicity in iv dosed mouse assessed as incidence of mortality measured 14 days post dose. In kind it is organism-based. To be noted: in vivo, 336 h. In a few lines: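 Male mice (n = 4), 15–30 g, given water only for 12 h beforehand. Dosed intravenously by tail vein in 50% PEG in saline at 10, 50 or 100 mg/kg/day for 4 days (total dose volume 20 mL/kg). Weight gain, mobility and mortality were observed up to 14 days.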

A short description of series [16]: Ratio IC50 for Escherichia coli DNA topoisomerase 4 ParC/DNA topoisomerase 4 subunit ParE-mediated decatenation of kDNA to IC50 for Staphylococcus aureus DNA topoisomerase 4 subunit B-mediated decatenation of kDNA.
Series [17] concerns Mus musculus. Description: Toxicity in mouse at 10 mg/kg, iv administered for 4 days measured after 14 days. In kind it is organism-based. As to conditions: in vivo, 336 h. Also on record: dose 10 mg/kg, route intravenous.
In series [18] the test system is Mus musculus. Nature of the series: Toxicity in mouse at 50 mg/kg, iv administered for 4 days measured after 14 days. In kind it is organism-based. Also on record: dose 50 mg/kg, route intravenous. To be noted: in vivo, 336 h.
Series [19] is described as follows: Intestinal absorption in Wistar rat at 1 mg/mL, injected into small intestine, measured after 1 hr by UV-spectrophotometric analysis. As to conditions: in situ, intestinal injection.

As usually defined, the MIC is the lowest concentration that inhibits growth of the organism. The term IC50 denotes the midpoint of a concentration-inhibition curve.

The structures appear in SMILES notation. In brackets after ≈: the same amount, converted by molar mass.

Turning to `Cc1ccc(CCC(=O)Oc2cc(O)c3c(=O)c(OC(=O)CCc4ccc(C)cc4)c(-c4ccc(O)c(O)c4)oc3c2)cc1`, the MIC in the series with Staphylococcus aureus [1] came out at 64 mg/L (≈ 108 µM); against Enterococcus [2] it was 64 mg/L (≈ 108 µM); with Enterococcus [3], 64 mg/L (≈ 108 µM); against Staphylococcus aureus [4], 16 mg/L (≈ 26.9 µM); against Staphylococcus aureus [5], 32 mg/L (≈ 53.8 µM); against Staphylococcus aureus [6], 32 mg/L (≈ 53.8 µM). Further, the MIC against Staphylococcus aureus [7] amounted to 32 mg/L (≈ 53.8 µM); against Staphylococcus aureus [8], 32 mg/L (≈ 53.8 µM); in the series with Streptococcus pneumoniae it was 32 mg/L (≈ 53.8 µM); against Pseudomonas aeruginosa, 64 mg/L (≈ 108 µM); in the series on Escherichia coli it was 64 mg/L (≈ 108 µM). In addition, the Ratio with Enterococcus [9] stood at 2. For the same compound, the results for the IC50 in series [10], in series [11] and in [12] were 1.66 µM, 0.44 µM and 8.59 µM, respectively.

Take `O=C(CCc1ccc(F)cc1)OC[C@H]1O[C@@H](Oc2c(-c3ccc(O)c(O)c3)oc3cc(O)cc(O)c3c2=O)[C@H](OC(=O)CCc2ccc(F)cc2)[C@@H](O)[C@H]1O`: the Activity result in the series on Mus musculus [13] is recorded as “Toxic”; in the series with Mus musculus [14], “Non-toxic”; in the series with Mus musculus [15], “Non-toxic”; with Mus musculus [17], “Non-toxic”; in the series with Mus musculus [18], “Non-toxic”. For the same compound, the MIC is 0.13 mg/L (≈ 0.17 µM) in the series on Staphylococcus aureus [1]; 0.25 mg/L (≈ 0.327 µM) with Enterococcus [2]; 0.25 mg/L (≈ 0.327 µM) against Enterococcus [3]; 0.5 mg/L (≈ 0.654 µM) with Staphylococcus aureus [4]; 0.13 mg/L (≈ 0.17 µM) against Staphylococcus aureus [5]; 0.13 mg/L (≈ 0.17 µM) against Staphylococcus aureus [6]. Further, the MIC against Staphylococcus aureus [7] was 0.13 mg/L (≈ 0.17 µM); in the series on Staphylococcus aureus [8], 0.5 mg/L (≈ 0.654 µM); against Streptococcus pneumoniae, 0.13 mg/L (≈ 0.17 µM); in the series on Pseudomonas aeruginosa, more than 128 mg/L; in the series with Escherichia coli it was more than 128 mg/L. For the same compound, the IC50 is 0.78 µM in [10], 0.22 µM in series [11] and 9.16 µM in [12]. Besides, the Ratio IC50 in series [16] is 40. In addition, the Fa at 1 h in series [19] amounted to 76.6%.

For the origin of these results see ChEMBL document CHEMBL1795235, “Quercetin diacylglycoside analogues showing dual inhibition of DNA gyrase and topoisomerase IV as novel antibacterial agents” (J Med Chem, 2011).
